Bioassay records as filed in PubChem.
CR mimetic SO: caloric restriction mimetics inhibiting age-related superoxide in yeast; S. cerevisiae aged cells, superoxide DHE fluorescence; active compounds read low; superoxide response (% of plate mean), % at 10 µM; 0.18% of 330,000 active;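 active means superoxide response under a set limit, about three screen SD below normal, cut at about 65% in these data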;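 further: yeast aged for seven days with compound at 30 °C before DHE staining; 100% = average MFI of all compound-treated wells on the plate with controls excluded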
SR-BI uptake up: enhances SR-BI lipid uptake from DiI-HDL; activation, % at 12.5 µM; 0.096% of 320,000 active; AID 504775; CHO ldlA[mSR-BI] cells, DiI-HDL uptake fluorescence, 3 h; 100 = double the neutral-control signal;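 active means mean replicate activation of at least 60% and every replicate at or above 60%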;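 further: 0% = median plate neutral-control signal and 100% = twice that signal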
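Test system: SR-BI-overexpressing, LDLR-lacking CHO cells; Also added: labelled HDL, 10 µg/mL; Measured by: bottom-read cell fluorescence after medium removal, ex 550/em 595 nm; Timing: 3 h uptake period with compound, 37 °C; Buffer or medium: F12, 0.5% BSA, 25 mM HEPES; Doses: single compound concentration, delivered by pin transfer.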
SMARCA2 activ: activators of SMARCA2 function; MG213 cells, MMTV-luciferase reporter, dexamethasone, overnight; activation, % at 9.1 µM; AID 652017; 1% of 370,000 active; in the data active means activation above about 7.8%;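 further: 0% = vehicle wells and 100% = reference activator wells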
SR-BI HDL uptake: inhibitors of mouse SR-BI mediated HDL lipid uptake | AID 488896 | inhibition, % at 12.5 µM | ldlA[mSR-BI] CHO cells, DiI-HDL uptake fluorescence, 3 h | 0.96% of 320,000 active | Q61009;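 active means mean replicate inhibition of at least 70% and a set share of replicates each scoring 70 or more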;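 further: 0% = median of neutral control wells and 100% = median of positive control wells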
Target sequence (Q61009 whole entry, looked up): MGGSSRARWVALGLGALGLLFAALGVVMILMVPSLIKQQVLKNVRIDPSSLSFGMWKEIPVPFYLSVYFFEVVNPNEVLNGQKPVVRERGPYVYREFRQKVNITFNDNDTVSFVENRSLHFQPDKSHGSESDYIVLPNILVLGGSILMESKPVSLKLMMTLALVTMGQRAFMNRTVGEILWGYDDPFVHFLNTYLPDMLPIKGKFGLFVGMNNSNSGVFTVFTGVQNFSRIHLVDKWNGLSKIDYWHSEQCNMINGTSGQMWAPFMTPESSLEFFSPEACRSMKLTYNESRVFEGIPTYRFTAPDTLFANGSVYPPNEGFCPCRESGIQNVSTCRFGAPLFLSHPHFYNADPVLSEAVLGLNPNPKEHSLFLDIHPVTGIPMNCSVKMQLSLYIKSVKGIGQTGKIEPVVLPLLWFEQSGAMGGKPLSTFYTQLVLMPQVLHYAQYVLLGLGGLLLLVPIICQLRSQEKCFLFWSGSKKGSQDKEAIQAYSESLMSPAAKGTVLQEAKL
AHR activator: activators of human aryl hydrocarbon receptor | P35869 | AHR-responsive luciferase reporter cells, luminescence | activation, % at 5 µM | 2.5% of 320,000 active; in the data active means activation above about 47%;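 further: 0% = vehicle wells and 100% = reference agonist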
Lipid droplet: hepatic lipid droplet formation modulation; AML12 mouse hepatocytes, oleate lipid droplets, BODIPY imaging; inhibition, % at 6.5 µM; 0.4% of 240,000 active;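 active means lipid droplet intensity inhibited by at least 50%, with more than 500 cells counted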
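Assay system: AML12 mouse liver cells | Compound: 6.5 µM single-point dosing | Schedule: Overnight exposure | Technique: Fluorescence imaging, 20x objective, two fields per well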
SMARCA2 conf: confirmation of SMARCA2 (BRM) function activators; activation, % at 9.1 µM; MG213 cells, MMTV-luciferase with dexamethasone, luminescence, overnight; MG213 cells expressing E1A, Rb sequestered; DMSO wells 0%, reference activator 100%; 30% of 3,500 active; shares compounds with SMARCA2 activ;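 active means activation above its plate's cutoff, the mean activation of tested wells plus 3 SD, cut at about 7.9% in these data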
VP16 Luc act: activates GAL4-VP16 luciferase, flagging SMARCA2 activator hits | AID 686939 | shares compounds with SMARCA2 activ | activation, % at 9.1 µM | HEK293 GAL4-VP16 pG5luc reporter, luciferase luminescence; scaled: DMSO wells 0%, SAHA wells 100% | 41% of 3,500 active;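 active means activation above the solvent-only control well mean plus 3 SD, averaged across control plates, cut at about 5.2% in these data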
The depositor's hits bear a star; nt = no result given. The list is not random: actives were taken first. Their share in the collection is about 4.3%.

SMILES	CR mimetic SO	SR-BI uptake up	SMARCA2 activ	SR-BI HDL uptake	AHR activator	Lipid droplet	SMARCA2 conf	VP16 Luc act
CC(C)OCCCNC1=C(Cl)C(=O)c2ccccc2C1=O	159	nt	9.4*	nt	8	2	6	2
Oc1ccccc1CNc1cnc2ccccc2c1	91	10	11*	-10	49*	-2	9.5*	8.8*
CC(C)(C)c1ccc2cccc(F)c2n1	nt	nt	9.4*	nt	nt	nt	-1	1
CSc1nc2nc3c(cn2n1)C(=O)CC(c1ccccc1)C3 (stereo unspecified)	106	23	-4	-23	1	1	nt	nt
C[C@H]1CN([C@@H](C)CO)C(=O)CCCn2cc(nn2)CO[C@@H]1CN(C)C(=O)c1ccccc1	nt	nt	-1	nt	nt	nt	nt	nt
COCCNc1ncnc2c1cnn2-c1ccc(Cl)cc1	116	-2	8.4*	2	-1	-16	17*	10*
CCCC(C)C(=O)NC1CCCCN(Cc2ccc(C)cc2)C1=O (stereo unspecified)	nt	nt	-3	nt	nt	nt	nt	nt
CCOc1ccc(/C=N/n2c(-c3n[nH]c4c3CCC4)n[nH]c2=S)cc1	nt	nt	-5	nt	nt	nt	nt	nt
CC(C)CN1CN2Cc3cc(F)ccc3C2CS1(=O)=O (stereo unspecified)	nt	nt	-2	nt	nt	nt	nt	nt
CC1=NN(C(=O)c2ccccc2Cl)C(O)(c2ccccc2)C1 (stereo unspecified)	107	13	0	-13	1	1	nt	nt
O=C1NC(=O)C2(C=C(c3ccccc3)C(O)(c3ccccc3)C2)N1 (stereo unspecified)	nt	-15	8.2*	15	nt	nt	1	1
CCNC(=O)OC[C@H]1O[C@H](C#Cc2ccc(C(C)(C)C)cc2)C=C[C@H]1OC(C)=O	nt	nt	-3	nt	nt	nt	nt	nt
CCOC(=O)[C@]12CCCC=C1N(CCCOC)C(=O)[C@@H]2CC(=O)NCc1cccc2ccccc12	nt	nt	1	nt	nt	nt	nt	nt
O=c1nccc(N/N=C/c2ccccc2)[nH]1	94	-5	8.2*	5	nt	nt	6	4
Cc1ccc(/C=C2/NC(=O)[C@H](C)NC2=O)cc1	89	9	8.4*	-9	13	nt	2	3
C#CCNC(=O)C[C@H]1C[C@@]2(C(=O)OC)C(=C[C@H](COCc3ccccc3)O[C@@H]2C)N(Cc2ccc3c(c2)OCO3)C1=O	nt	nt	-6	nt	nt	nt	nt	nt
COC(=O)CSc1nnc(-c2ccc(NS(=O)(=O)c3ccc(C(C)(C)C)cc3)cc2)o1	nt	nt	1	nt	nt	nt	nt	nt
O=C(O)c1cn(C2CCCCC2)c2ccccc2c1=O	100	9	17*	-9	-2	-1	-1	0
COC(=O)c1ccc(NS(=O)(=O)c2c(C)nc3sccn3c2=O)cc1	nt	nt	-1	nt	nt	nt	nt	nt
COc1ccc(C[N+]2=C(N)NC3=C4CCCCC4n4c(=O)n(-c5ccccc5)c(=O)n4C3C2)c(OC)c1 (stereo unspecified)	nt	nt	-6	nt	nt	nt	nt	nt
Cc1ccc(C(=O)Nc2nnc(C)s2)cc1	97	30	13*	-30	1	5	6	16*
CN(Cc1ccccc1)C(=O)c1cccc(NC(=O)Cc2ccc(NC(=O)C3CCCN(S(=O)(=O)c4cccc([N+](=O)[O-])c4)C3)cc2)c1 (stereo unspecified)	nt	nt	-3	nt	nt	nt	nt	nt
O=C(CS(=O)(=O)c1ccccc1)N1CCc2ccccc21	110	6	10*	-6	33	0	8.5*	9.8*
COc1cccc(NC(=O)c2ccc3c(c2)OCCO3)c1	nt	0	3	0	nt	-18	nt	nt
O=C(CN1CCCCC1)N/N=C/c1cc2ccccc2nc1Cl	100	25	-1	-25	1	-23	nt	nt
SMILES	CR mimetic SO	SR-BI uptake up	SMARCA2 activ	SR-BI HDL uptake	AHR activator	Lipid droplet	SMARCA2 conf	VP16 Luc act
COc1ccc2c(CC(=O)Nc3ncc(C)s3)coc2c1	122	-12	29*	12	30	33	42*	4
Cc1ccc2cc(NC(=O)c3cccc(F)c3)ccc2n1	88	-21	8.1*	21	-4	3	19*	5
O=C(Cn1cnc2ccccc2c1=O)Nc1ccc2c(c1)OCCO2	125	-1	8.0*	1	7	nt	6	12*
CCn1c(SCC(=O)O)nnc1-c1ccc2[nH]c(C)c(C)c2c1	105	4	-3	-4	1	6	nt	nt
O=C(OC12CCCN(C1)/C(=C/c1cccc(Cl)c1)C2)c1ccccc1 (stereo unspecified)	nt	nt	-3	nt	nt	nt	nt	nt
O=C(Nc1ccccn1)C(=O)Nc1ccccn1	95	15	11*	-15	4	11	6	8.5*
COc1cc(/C=C2/NC(=O)NC2=O)cc(Br)c1OCc1cccc(C(=O)O)c1	94	7	0	-7	2	2	nt	nt
CN1CCN(c2ccc(-c3cccc(NC(=O)COc4ccccc4)c3)nn2)CC1	95	7	8.4*	-7	-1	nt	6	12*
O=C(N/N=C/c1cccnc1)c1ccco1	94	10	10*	-10	9	-3	4	2
Cn1nc(N)c2ncc(-c3ccc(Cl)cc3)nc21	nt	nt	9.1*	nt	nt	nt	8.9*	7.7*
O=C(c1ccc(F)cc1Cl)N1CCCC(c2nc(-c3cccs3)no2)C1 (stereo unspecified)	nt	nt	-2	nt	nt	nt	nt	nt
CC(=O)C1(C(=O)Nc2cc(C)cc(C)c2)CC(c2ccccn2)=NO1 (stereo unspecified)	nt	nt	-5	nt	nt	nt	nt	nt
CC(=O)OC[C@H]1O[C@H](C#Cc2ccc(C(C)(C)C)cc2)C=C[C@H]1OC(=O)Nc1ccccc1	nt	nt	-8	nt	nt	nt	nt	nt
CC(C)NC(=O)N(C)C[C@H]1OCc2cn(nn2)CCCC(=O)N([C@H](C)CO)C[C@@H]1C	nt	nt	-4	nt	nt	nt	nt	nt
CCc1nnc(NS(=O)(=O)c2ccc(N3C(=O)c4ccccc4C3=O)cc2)s1	103	6	11*	-6	2	4	-2	2
COCCCNC(=S)Nc1cc(C)c(C)cc1C	90	-3	8.6*	3	-2	21	5	1
COc1ccc(NC(=O)c2nnn(CC(=O)Nc3ccc4c(c3)OCO4)c2N)cc1OC	96	-54	1	54	6	-20	nt	nt
